Measured values taken from ChEMBL document CHEMBL1629506, “Design, synthesis and structure-activity relationship study of novel pyrazole-based heterocycles as potential antitumor agents” (Eur J Med Chem, 2010).

Columns and labels:
[1] = Growth inhibition of human Hs 578T cells after 48 hrs by sulforhodamine B assay; format: functional
Procedure, shortened: (§1)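 Cells were plated at 5000–40,000 cells/well, depending on doubling time, and preincubated 24 h at 37 °C in 5% CO2. Time-zero plates were TCA-fixed at drug addition. Compounds were dissolved in DMSO and tested at five concentrations (10-fold or ½-log dilutions) for 48 h. Cells were fixed with cold TCA, stained with 0.4% sulforhodamine B and read at 515 nm. GI50 was taken as the concentration giving 50% growth.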

BT-549 = assay: Growth inhibition of human BT549 cells after 48 hrs by sulforhodamine B assay; format: functional; conditions: BT-549, 48 h; procedure, shortened: as §1
Rattus norvegicus [2] = assay: Antiestrogenic activity in Sprague-Dawley rat assessed as reduction in estradiol induced uterine weight upto 0.06 ug, po after 8 days; format: functional; set-up: scale not given: the % may be the effect or the level left
Procedure, shortened: (§2)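 Immature ovariectomized female Sprague-Dawley rats (~55 g), groups of 12. Estradiol 0.03–0.05 given s.c. daily for 7 days, with test compound or letrozole reference at various doses up to 0.06 per animal, given orally in 0.5% carboxymethylcellulose. Controls received estradiol alone. Uterine weights were taken on day 8 and group means expressed as % reduction versus estradiol-only controls. Potency was taken relative to letrozole.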

OVCAR-4 = assay: Growth inhibition of human OVCAR4 cells after 48 hrs by sulforhodamine B assay; format: functional; conditions: OVCAR-4, 48 h; procedure, shortened: as §1
SK-OV-3 = assay: Growth inhibition of human SKOV3 cells after 48 hrs by sulforhodamine B assay; format: functional; conditions: SK-OV-3, 48 h; procedure, shortened: as §1
MDA-MB-231 = assay: Growth inhibition of human MDA-MB-231cells after 48 hrs by sulforhodamine B assay; format: functional; conditions: MDA-MB-231, 48 h; procedure, shortened: as §1
IGROV-1 = assay: Growth inhibition of human IGROV1 cells after 48 hrs by sulforhodamine B assay; format: functional; conditions: IGROV-1, 48 h; procedure, shortened: as §1
OVCAR-5 = assay: Growth inhibition of human OVCAR5 cells after 48 hrs by sulforhodamine B assay; format: functional; conditions: OVCAR-5, 48 h; procedure, shortened: as §1
MDA-N = assay: Growth inhibition of human MDA-N cells after 48 hrs by sulforhodamine B assay; format: functional; procedure, shortened: as §1
OVCAR-8 = assay: Growth inhibition of human OVCAR8 cells after 48 hrs by sulforhodamine B assay; format: functional; conditions: OVCAR-8, 48 h; procedure, shortened: as §1
[3] = Acute toxicity in mouse after 24 hrs; format: organism-based; conditions: in vivo
Procedure, shortened: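 Adult mice of both sexes, acclimatized 1 week (12 h light/dark, 21–23 °C), fasted 12 h before dosing. 30 mice in 6 groups of 5 each got a single oral gavage dose, at different dose levels, of a fine-powder aqueous suspension. LD50 was determined, with values as group means of five mice.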

NCI/ADR-RES = assay: Growth inhibition of human NCI/ADR-RES cells after 48 hrs by sulforhodamine B assay; format: functional; procedure, shortened: as §1
MDA-MB-435 = assay: Growth inhibition of human MDA-MB-435 cells after 48 hrs by sulforhodamine B assay; format: functional; conditions: MDA-MB-435, 48 h; procedure, shortened: as §1
OVCAR-3 = assay: Growth inhibition of human OVCAR3 cells after 48 hrs by sulforhodamine B assay; format: functional; conditions: OVCAR-3, 48 h; procedure, shortened: as §1
T47D = assay: Growth inhibition of human T47D cells after 48 hrs by sulforhodamine B assay; format: functional; procedure, shortened: as §1
MCF7 = assay: Growth inhibition of human MCF7 cells after 48 hrs by sulforhodamine B assay; format: functional; conditions: MCF7, 48 h; procedure, shortened: as §1
Rattus norvegicus [4] = assay: Antiestrogenic activity in Sprague-Dawley rat assessed as reduction in estradiol induced uterine weight 0.06 ug, po after 8 days relative to letrozole; format: functional; procedure, shortened: as §2

Compound | GI50 [1] | GI50 (BT-549) | Activity (Rattus norvegicus [2]) | GI50 (OVCAR-4) | GI50 (SK-OV-3) | GI50 (MDA-MB-231) | GI50 (IGROV-1) | GI50 (OVCAR-5) | GI50 (MDA-N) | GI50 (OVCAR-8) | LD50 at 24 h [3] | GI50 (NCI/ADR-RES) | GI50 (MDA-MB-435) | GI50 (OVCAR-3) | GI50 (T47D) | GI50 (MCF7) | potency ratio vs letrozole (Rattus norvegicus [4])
CCOC(=O)c1nn(-c2ccc(C)cc2)cc1C(=O)c1nn(-c2ccccc2)c(-c2ccccc2)c1C#N | > 100 µM | > 100 µM | 42.83% | 5.46 µM | > 100 µM | > 100 µM | 94.8 µM | > 100 µM | > 100 µM | 9.18 µM | 274 mg/kg | > 100 µM | > 100 µM | 91.8 µM | > 100 µM | > 100 µM | 1.96
N#Cc1c(-c2nnc(O)c3nn(-c4ccc(Cl)cc4)cc23)nn(-c2ccccc2)c1-c1ccccc1 | > 100 µM | > 100 µM | 23.76% | 4.38 µM | 30.8 µM | > 100 µM | 91.3 µM | 32.8 µM | > 100 µM | 3.23 µM | 322 mg/kg | > 100 µM | > 100 µM | 33.4 µM | > 100 µM | > 100 µM | 1.09
N#Cc1c(-c2nnc(-c3nn(-c4ccccc4)c(-c4ccccc4)c3C#N)c3nn(-c4ccccc4)cc23)nn(-c2ccccc2)c1-c1ccccc1 | 94.4 µM | 11.8 µM | 34.87% | 7.46 µM | 5.72 µM | 52.4 µM | 13.3 µM | 9.12 µM | > 100 µM | 9.82 µM | 222 mg/kg | 24.5 µM | > 100 µM | 7.26 µM | 81 µM | 17.8 µM | 1.61
N#Cc1ccc(C(c2ccc(C#N)cc2)n2cncn2)cc1 [LETROZOLE] | 2.17 µM | 0.89 µM | 21.65% | 0.88 µM | 1.09 µM | 0.15 µM | 0.095 µM | 1.62 µM | 1.61 µM | 4.5 µM | 253 mg/kg | 1.16 µM | 0.067 µM | 5.87 µM | 0.44 µM | 0.7 µM | 1
